Data set [1] has as its target T1, Glutamate NMDA receptor (Rattus norvegicus) (UniProt P35439+Q00959+Q00960+Q00961+Q62645+Q8VHN2+Q9R1M7). The experiment in a line: Evaluated in vivo for its NMDA antagonist activity by the inhibition of NMDA-induced lethality in mice. The format is functional, organism-based. The conditions noted are these: Mus musculus; target entry is the homologue from another species. The procedure, abridged: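 CF-1 mice, 22-28 g. Test agent or vehicle (0.9% saline, 5 mL/kg) was given by retrobulbar injection 5 min before a 25 mg/kg NMDA bolus given retrobulbar in the other eye. Endpoint was prevention of lethality.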

The target in data set [2] is Glutamate NMDA receptor. The experiment in a line: Ability to inhibit glutamate induced accumulation of [45 [Ca2+]] in cultured rat cortical neurons. The format is functional. Summed up:
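Fetal rat cortical hemisphere dissociated cultures used on day 14-16 after plating. Medium was serum- and Mg-free HBSS with 1.4 mM CaCl2, pH 7.4 (35 mM bicarbonate), 37 °C, 5% CO2. Cells were exposed 30 min to 100 μM L-glutamate (final) plus [45Ca2+] (2 μCi/mL) ± test agent, washed with saline, lysed, and counted. Baseline was subtracted.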

The target in data set [3] is Glutamate NMDA receptor. The experiment in a line: Binding affinity towards PCP site of the NMDA receptor was measured by displacement of […] in […]. It counts as tissue-based, Brain.
The species entered for data set [4] is Mus musculus. The data set is described as follows: Testing for ataxia was done by using an inverted screen technique. The format is functional. The procedure, abridged: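 Inverted-screen test in CF-1 mice (22-28 g), scored 5 min after retrobulbar test agent in 0.9% saline (5 mL/kg), immediately before NMDA injection.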
Data set [5] is described as follows: Partition coefficient was measured using a standard shake flask (SF) method at pH 7.4. It counts as physicochemical. The conditions noted are these: octanol/water. The procedure, abridged: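 Shake-flask partitioning at pH 7.4.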
Data set [6] in a line: Partition coefficient (logP) (HPLC). The conditions noted are these: octanol/water. The format is physicochemical.
The target of data set [7] is T1, Glutamate NMDA receptor (Rattus norvegicus). The data set is described as follows: Percent inhibition at PCP site of NMDA receptor complex was measured by displacement of […] in whole rat brain homogenate at 10 E-7 M. It counts as tissue-based. The procedure, abridged:
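[3H]TCP displacement from rat brain membrane preparation (cortical membranes in the methods; whole-brain homogenate in the assay description), following a previously published procedure.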

pIC50: −log10 of the molar value.

For `NC12CCCCC1CCc1ccccc12` (single isomer, unassigned; form 2) [listing 1 of 2 here], the 50% effect level in data set [1] (ED50) was put at a dose of 10 mg/kg.
Consider `COc1ccc2c(c1)C1(N)CC=CCC1CC2` (stereo not drawn), for which the pIC50 in data set [2] was 6.07; in data set [3], 7.34. The same molecule yielded a 50% effective dose (ED50) in data set [1] of 2.1 mg/kg. Moreover, the Ataxia in data set [4] is 2.1 mg/kg.
Molecule `CC1(C)CC2CCCCC2(N)c2ccccc21` (stereo not drawn) showed a pIC50 in data set [3] of 4.43.
`NC12CCCCC1CCc1ccccc12` (single isomer, unassigned; form 1) gave an ED50 in data set [1] of 1.3 mg/kg.
Regarding `CNC12CCCCC1CC(C)(C)c1ccccc12` (stereo not drawn), the pIC50 in data set [3] was 4.68.
With `CNC12CCCCC1CCc1ccc(O)cc12` (stereo not drawn), the figures for the negative logarithm of the IC50 (pIC50) in data set [2] and in data set [3] were 7.19 and 8.68, respectively. For the same molecule, the logD in data set [5] came to 0.31. This molecule yielded a log partition coefficient (logP) in data set [6] of 2.56. Also, the median effective dose (ED50) in data set [1] is 0.89 mg/kg. In addition, the Ataxia in data set [4] was 0.58 mg/kg.
For `NC1c2ccccc2CCC12CCCCC2` (stereo not drawn), the pIC50 in data set [3] was 5.47.
As to `CNC12CCCCC1CCc1c(C)cc(OC)cc12` (stereo not drawn), the pIC50 is 6.03 in data set [2] and 7.27 in data set [3]. Further, the logD in data set [5] is 1.72. Besides, the lipophilicity (logP) in data set [6] was found to be 4.02. Moreover, the 50% effective dose (ED50) in data set [1] amounted to 5.6 mg/kg. Also, in data set [4], the Ataxia turned out to be 3.3 mg/kg.
`CN[C@]12CCCCC1CCc1ccccc12` (stereo partly drawn): the figures for the negative logarithm of the IC50 (pIC50) in data set [2] and in data set [3] were 6.74 and 8.13, respectively. Moreover, the 50% effect level in data set [1] (ED50) was put at a dose of 0.39 mg/kg. In data set [4], the Ataxia worked out at 0.18 mg/kg.
Consider `NC12CCCCC1CCc1sccc12` (stereo not drawn), for which the negative logarithm of the IC50 (pIC50) in data set [2] is 5.80; in data set [3], 7.37. Besides, the log distribution coefficient (logD) in data set [5] turned out to be 0.66. This molecule also had a lipophilicity (logP) in data set [6] of 3.02. Besides, the median effective dose (ED50) in data set [1] came out at 0.97 mg/kg. Besides, the Ataxia in data set [4] came to 3 mg/kg.
`NC12CC=CCC1CSc1ccccc12` (stereo not drawn): the negative logarithm of the IC50 (pIC50) in data set [2] is 5.77; in data set [3] it was 7.00.
Take `CNC12CCCCC1CCc1ccc(OC)cc12` (stereo not drawn): the negative logarithm of the IC50 (pIC50) in data set [2] is 5.95; in data set [3], 8.24. The same molecule had a logD in data set [5] of 1.51. The molecule also had a logP in data set [6] of 3.75. Also, the ED50 in data set [1] came out at 1 mg/kg. The Ataxia in data set [4] is 0.4 mg/kg.
On to `CNC12CCCCC1CSc1ccccc12` (stereo not drawn), for which the pIC50 in data set [2] was 6.15; in data set [3], 7.21. The molecule also gave a logD in data set [5] of 1.54. For the same molecule, the lipophilicity (logP) in data set [6] amounted to 3.88. Also, it took a dose of 0.7 mg/kg to reach the 50% effect level in data set [1] (ED50). The Ataxia in data set [4] was 1.5 mg/kg.
In turn, `c1ccc2c(c1)CCC1CCCCC21N1CCCCC1` (stereo not drawn) showed an inhibition in data set [7] of 7%.
Molecule `CNC12CC=CCC1COc1ccccc12` (stereo not drawn) showed a pIC50 in data set [3] of 6.91.
Regarding `NC12CC=CCC1CCc1ccccc12` (stereo not drawn), the negative-log IC50 (pIC50) in data set [2] was 5.63; in data set [3], 7.06. Besides, in data set [6], the logP is 2.75. This molecule came in with a median effective dose (ED50) in data set [1] of 4.2 mg/kg. Moreover, the Ataxia in data set [4] is below 1 mg/kg.
The molecule `CNC1c2ccccc2CCC12CCCC2` (stereo not drawn) displayed an inhibition in data set [7] of 8%.
Molecule `CNC12CCC(CN)CC1CCc1ccccc12` (stereo not drawn) returned an inhibition in data set [7] of 8%. The same molecule had a log partition coefficient (logP) in data set [6] of 2.
`NC12CCCCC1CCc1ccccc12` (single isomer, unassigned; form 2) [listing 2 of 2 here]: the negative logarithm of the IC50 (pIC50) in data set [2] is 5.65; in data set [3], 6.95. The molecule also displayed an Ataxia in data set [4] below 3 mg/kg.
Take `CC1CC2CCCCC2(N)c2ccccc21` (stereo not drawn): the log distribution coefficient (logD) in data set [5] came out at 1.61. For the same molecule, in data set [6], the logP is 3.59. The molecule further had a pIC50 in data set [3] of 6.29.
On to `CN(C)C12CCCCC1CCc1ccccc12` (stereo not drawn), for which the pIC50 was 5.79 in data set [2] and 7.68 in data set [3]. The molecule further gave an ED50 in data set [1] of 1.6 mg/kg. Further, the Ataxia in data set [4] was below 0.3 mg/kg.
Turning to `NC12CCCCC1CSc1ccccc12` (stereo not drawn), the figures for the negative logarithm of the IC50 (pIC50) in data set [2] and in data set [3] were 5.73 and 7.09, respectively. It took a dose of 2.9 mg/kg to reach the 50% effect level in data set [1] (ED50). The molecule further displayed an Ataxia in data set [4] of 4.7 mg/kg.
The matching figures for `NC12CCCCC1CCc1ccc(O)cc12` (stereo not drawn): 6.28, 8.12, 5.5 mg/kg and 3 mg/kg.
`CNC12CCCCC1CC(O)c1ccccc12` (stereo not drawn) registered a log distribution coefficient (logD) in data set [5] of 0.73. This molecule also yielded a logP in data set [6] of 1.84. This molecule had a negative logarithm of the IC50 (pIC50) in data set [3] of 5.83.
`CNC12CCCCC1Sc1ccccc12` (stereo not drawn) had a pIC50 in data set [2] of 6.68. In data set [1], this molecule returned a median effective dose (ED50) of 0.41 mg/kg.
`NC12CCCCC1CCc1ccccc12` (stereo not drawn): the pIC50 in data set [2] was 6.43; in data set [3] it was 7.60. This molecule gave a logP in data set [6] of 2.92. The molecule also registered an Ataxia in data set [4] of 0.55 mg/kg.
As to `CN[C@@]12CCCCC1CCc1ccccc12` (stereo partly drawn), the negative logarithm of the IC50 (pIC50) in data set [2] is 6.09; in data set [3] it was 7.38. This molecule registered a median effective dose (ED50) in data set [1] of 0.97 mg/kg. In data set [4], this molecule returned an Ataxia of 1 mg/kg.
The like results for `NC12CC=CCC1CCc1ccc(O)cc12` (stereo not drawn) were, in that order, 5.80, 7.55, 4.6 mg/kg and 1.5 mg/kg.
The like results for `CNC12CCCCC1CCc1sccc12` (stereo not drawn) were, in that order, 6.46, 7.51, 0.89 mg/kg and 1 mg/kg.
The matching figures for `CNC12CC=CCC1CCc1ccc(OC)cc12` (stereo not drawn): 6.39, 7.68, 4.1 mg/kg and 1 mg/kg.

The record behind these values is ChEMBL document CHEMBL1126730, “Synthesis and pharmacological evaluation of 4a-phenanthrenamine derivatives acting at the phencyclidine binding site of the N-methyl-D-aspartate receptor complex” (J Med Chem, 1993).
